Test results from ChEMBL document CHEMBL1764948, “Diversonol and blennolide derivatives from the endophytic fungus Microdiplodia sp.: absolute configuration of diversonol” (2011).
≈ marks a conversion by molar mass, not a printed value. Calls of active or inactive are those of the source. The rule behind the calls is not given here.

test system: Microbotryum violaceum; assay: Antifungal activity against Microbotryum violaceum assessed as zone of inhibition measured as radius at 50 ug by agar diffusion assay; format: functional; conditions: not given
Outline: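 Samples at 1 mg/mL in acetone; 50 μg applied to a 9 mm sterile filter disk on MPY agar. The plate was then sprayed with a Microbotryum violaceum suspension and incubated at 20 °C. The inhibition zone radius was measured in mm from the disk centre.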

Row | Molecule | inhibition zone (IZ) [mm] | Activity
1 | NYSTATIN | 20 | 
2 | CC(C)[C@@H](C)/C=C/[C@@H](C)[C@H]1CC[C@H]2C3=CC=C4C[C@@H](O)CC[C@]4(C)[C@H]3CC[C@]12C [ERGOSTEROL] |  | inactive

same assay, conditions: read-out: IZ

Row | Molecule | zone of inhibition at 50 µg/disc [mm]
3 | CC(C)=O [ACETONE] | 0
4 | CC1(C)S[C@@H]2[C@H](NC(=O)Cc3ccccc3)C(=O)N2[C@H]1C(=O)O [PENICILLIN G] | 0
5 | CN(C)[C@@H]1C(O)=C(C(N)=O)C(=O)[C@@]2(O)C(O)=C3C(=O)c4c(O)cccc4[C@@](C)(O)[C@H]3C[C@@H]12 [TETRACYCLINE] | 0
6 | C[C@]1([C@H]2CCC(=O)O2)CC(=O)c2c(O)cc(O)cc2O1 [MICRODIPLODIASONE] | 0
7 | C[C@@H]1C[C@@H]([C@H](O)CC2CC(=O)NC(=O)C2)C(=O)[C@@H](C)C1 [CYCLOHEXIMIDE] | 50
8 | Cc1cc(O)c2c(c1)O[C@@]1(C)[C@@H](O)CC[C@H](O)[C@]1(O)C2=O [DIVERSONOL] | 0
9 | COC1=CC(=O)[C@@H](O)[C@@]2(O)C(=O)c3c(O)cc(C)cc3O[C@]12C [MICRODIPLODIASOLOL] | 6

test system: Legionella pneumophila; assay: Antibacterial activity against Legionella pneumophila Corby by microtiter plate assay; format: functional; conditions: not given
Outline: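 Broth microdilution MIC in liquid medium in microtiter wells. Legionella pneumophila Corby grown in YEB medium (10 g ACES, 10 g yeast extract per 1000 mL water, pH 6.9, plus supplements). Value reported as the minimum inhibitory concentration.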

Row | Molecule | MIC [µg/mL]
10 | NC[C@H]1O[C@H](O[C@H]2[C@H](O)[C@@H](O[C@H]3O[C@H](CO)[C@@H](O)[C@H](N)[C@H]3O)[C@H](N)C[C@@H]2N)[C@H](O)[C@@H](O)[C@@H]1O [KANAMYCIN] | 12.5 (≈ 0.0258 mM)
11 | C[C@H]1Oc2cccc(O)c2C(=O)[C@@H]1O | 1000 (≈ 5.15 mM)
12 | C[C@]1([C@H]2CCC(=O)O2)CC(=O)c2c(O)cc(O)cc2O1 [MICRODIPLODIASONE] | 1000 (≈ 3.59 mM)
13 | Cc1cc(O)c2c(c1)O[C@@]1(C)[C@@H](O)CC[C@H](O)[C@]1(O)C2=O [DIVERSONOL] | 1000 (≈ 3.4 mM)
14 | COC1=CC(=O)[C@@H](O)[C@@]2(O)C(=O)c3c(O)cc(C)cc3O[C@]12C [MICRODIPLODIASOLOL] | 1000 (≈ 3.12 mM)
15 | CC(C)[C@@H](C)/C=C/[C@@H](C)[C@H]1CC[C@H]2C3=CC=C4C[C@@H](O)CC[C@]4(C)[C@H]3CC[C@]12C [ERGOSTEROL] | 250 (≈ 0.63 mM)
16 | C[C@@]12Oc3cc(CO)cc(O)c3C(=O)[C@@]1(O)[C@@H](O)CC[C@@H]2O [MICRODIPLODIASOL] | 125 (≈ 0.403 mM)

test system: Escherichia coli; assay: Antibacterial activity against Escherichia coli K-12 by microtiter plate assay; format: functional, organism-based; conditions: not given
Outline: (§1)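 Minimum inhibitory concentration determined in liquid medium in microtiter wells.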

Row | Molecule | Activity
17 | C[C@H]1Oc2cccc(O)c2C(=O)[C@@H]1O | inactive
18 | C[C@]1([C@H]2CCC(=O)O2)CC(=O)c2c(O)cc(O)cc2O1 [MICRODIPLODIASONE] | inactive
19 | Cc1cc(O)c2c(c1)O[C@@]1(C)[C@@H](O)CC[C@H](O)[C@]1(O)C2=O [DIVERSONOL] | inactive
20 | COC1=CC(=O)[C@@H](O)[C@@]2(O)C(=O)c3c(O)cc(C)cc3O[C@]12C [MICRODIPLODIASOLOL] | inactive
21 | CC(C)[C@@H](C)/C=C/[C@@H](C)[C@H]1CC[C@H]2C3=CC=C4C[C@@H](O)CC[C@]4(C)[C@H]3CC[C@]12C [ERGOSTEROL] | inactive
22 | C[C@@]12Oc3cc(CO)cc(O)c3C(=O)[C@@]1(O)[C@@H](O)CC[C@@H]2O [MICRODIPLODIASOL] | inactive

test system: Priestia megaterium; assay: Antibacterial activity against Bacillus megaterium by microtiter plate assay; format: functional, organism-based; conditions: not given; outline: as §1

Row | Molecule | Activity
23 | C[C@H]1Oc2cccc(O)c2C(=O)[C@@H]1O | inactive
24 | C[C@]1([C@H]2CCC(=O)O2)CC(=O)c2c(O)cc(O)cc2O1 [MICRODIPLODIASONE] | inactive
25 | Cc1cc(O)c2c(c1)O[C@@]1(C)[C@@H](O)CC[C@H](O)[C@]1(O)C2=O [DIVERSONOL] | inactive
26 | COC1=CC(=O)[C@@H](O)[C@@]2(O)C(=O)c3c(O)cc(C)cc3O[C@]12C [MICRODIPLODIASOLOL] | inactive
27 | CC(C)[C@@H](C)/C=C/[C@@H](C)[C@H]1CC[C@H]2C3=CC=C4C[C@@H](O)CC[C@]4(C)[C@H]3CC[C@]12C [ERGOSTEROL] | inactive
28 | C[C@@]12Oc3cc(CO)cc(O)c3C(=O)[C@@]1(O)[C@@H](O)CC[C@@H]2O [MICRODIPLODIASOL] | inactive
